The nature of series [1]: Ratio of IC50 for dark toxicity to IC50 for phototoxicity in mouse B16F10 cells by cell counting kit-8 based spectrophotometric analysis. The arrangement: species or system B16-F10. To be noted: for selectivity ratio: B16F10 cells, read-out: Ratio IC50. Put shortly:
(§1)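 CCK-8 dark toxicity. 5×10^3 cells seeded in 10% FBS medium (A375 in DMEM, B16-F10 in RPMI 1640). Exposed to graded compound concentrations for 48 h at 37 °C, kept in the dark. Fresh medium and CCK-8 added for 1.5 h, then absorbance read at 450 nm to give IC50. Ratio is dark IC50 over IC50 under light.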
(Tetrazolium assays rely on reduction of a dye to a coloured formazan, in cell work by metabolically active cells.)

Series [2] concerns A-375. Nature of the series: Phototoxicity in human A375 cells assessed as cell viability after 24 hrs followed by irradiation with diode laser at 10 J/cm'2 measured after 24 hrs by cell counting kit-8 based spectrophotometric analysis. In kind it is functional. The gist of the method: (§2)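 Phototoxicity by CCK-8. Cells loaded with a range of compound concentrations for 24 h at 37 °C, irradiated with a 678 nm diode laser at 10 J/cm², then incubated a further 24 h. Viability read as absorbance at 450 nm after 1.5 h with CCK-8.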

A short description of series [3]: Phototoxicity in mouse B16F10 cells assessed as cell viability after 24 hrs followed by irradiation with diode laser at 10 J/cm'2 measured after 24 hrs by cell counting kit-8 based spectrophotometric analysis. The class given is functional, B16-F10. Put shortly: as §2
Series [4] can be described thus: Dark toxicity in mouse B16F10 cells assessed as cell viability after 48 hrs by cell counting kit-8 based spectrophotometric analysis. The arrangement: species or system B16-F10. Particulars: for IC50 at 48 h: mouse, B16F10 cells. Put shortly:
as §1

The nature of series [5]: Ratio of IC50 for dark toxicity to IC50 for phototoxicity in human A375 cells. Particulars: for selectivity ratio: A375 cells, read-out: Ratio IC50. The class given is cell-based, A-375. Put shortly:
as §1

A short description of series [6]: (§3) Dark toxicity in human A375 cells assessed as cell viability after 48 hrs by cell counting kit-8 based spectrophotometric analysis. Further details: species or system A-375. Particulars: human, A375 cells. Put shortly:
as §1

The nature of series [7]: Aqueous solubility of the compound in PBS buffer at pH 7.4. The class given is physicochemical.
For series [8], the system named is B16-F10. Kind of series: Antitumor activity against B16F10 cells implanted in C57BL/6 mouse assessed as survival time at 2 mg/kg, iv administered for 2 hrs followed by irradiation with laser at 150 J/cm'2 for 10 mins (reference value: 13 days). In kind it is functional, organism-based. Put shortly: (§4)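 B16-F10 cells (2×10^4) inoculated subcutaneously into the right thigh of male C57BL/6 mice aged 6-8 weeks. Mice with tumours 6-8 mm in diameter were used, 5 per group. Irradiation at 678 nm diode laser, 250 mW/cm² for 10 min, 2 h after i.v. dosing. Tumour volume measured by caliper as (W²×L)/2. Survival recorded daily and analysed by Kaplan-Meier with log-rank test.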

In series [9] the test system is B16-F10. Kind of series: Antitumor activity against B16F10 cells implanted in C57BL/6 mouse assessed as tumor growth inhibition at 2 mg/kg, iv administered for 2 hrs followed by irradiation with laser at 150 J/cm'2 for 10 mins. In kind it is functional, organism-based. Put shortly:
as §4

Series [10] in a line: Dark toxicity in mouse B16F10 cells assessed as cell viability after 48 hrs by MTT assay. In kind it is cell-based, B16-F10. To be noted: b16-f10. Put shortly: (§5)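 B16-F10 cells in RPMI 1640 with 10% FBS. Dark arm: compound for 48 h. Light arm: compound for 24 h, then 678 nm diode laser at 10 J/cm², then a further 24 h. Read-out by MTT for 4 h, formazan dissolved in DMSO, absorbance at 490 nm. Ratio is dark IC50 over light IC50.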

Series [11] in a line: Ratio of IC50 for dark toxicity to IC50 for phototoxicity in mouse B16F10 cells by MTT assay. In kind it is cell-based, B16-F10. To be noted: b16-f10. Put shortly:
as §5

Series [12] deals with A-375. The series is described as §3. To be noted: a-375. Put shortly: as §1
Series [13] can be described thus: Phototoxicity in mouse B16F10 cells assessed as cell viability after 24 hrs followed by irradiation with diode laser at 10 J/cm'2 measured after 24 hrs by MTT assay. To be noted: b16-f10. In kind it is functional, cell-based, B16-F10. Put shortly:
as §5

[14] abbreviates: Homo sapiens, A-375, light or radiation study, 24 h.
The mark [15] stands for this setting: Mus musculus, B16-F10, light or radiation study, 24 h.

This is an account of results in ChEMBL document CHEMBL3822438, “Chlorin p6-Based Water-Soluble Amino Acid Derivatives as Potent Photosensitizers for Photodynamic Therapy” (J Med Chem, 2016).

pIC50: −log10 of the molar value. Calls of active or inactive are those of the source. The rule behind the calls is not given here.

What is called pIC50 is the IC50 on a negative log10 scale, so that one unit is a factor of ten. Broadly, the IC50 is the concentration at which inhibition is half-maximal. As for `CCC1=C(C)c2cc3[nH]c(cc4nc(c(C(=O)OC)c5[nH]c(cc1n2)c(C)c5C(=O)OC)C(CCC(=O)N[C@@H](CCC(=O)O)C(=O)O)=C4C)[C@@]1(C)C3=CC=C(C(=O)OC)[C@H]1C(=O)OC`, the selectivity ratio came out at 55.3 in [1] and 40.3 in series [5]. The pIC50 in series [2] (setting [14]) is 5.15; in series [3] (setting [15]), 5.39. Besides, the IC50 at 48 h in [4] was determined as 224 µM; in series [6] it was 286 µM.
As usually defined, the solubility is how much of the substance goes into solution per volume. A high value points to much dissolved substance. For `C=Cc1c(C)c2cc3nc(c(C(=O)OC)c4[nH]c(cc5nc(cc1[nH]2)C(C)=C5CC)c(C)c4C(=O)OC)[C@@H](CCC(=O)O)[C@@H]3C`, the selectivity ratio stood at 52.2 in series [1] and 60.2 in [5]. Moreover, the figures for the pIC50 in series [2] (setting [14]) and in [3] (setting [15]) were 6.28 and 6.52, respectively. In addition, the figures for the IC50 at 48 h in [4] and in series [6] were 15.7 µM and 31.3 µM, respectively. For the same compound, the solubility in series [7] was below 1.6 µM.
For the compound VERTEPORFIN [listing 1 of 2 here], the MST in series [8] stood at 18 days. For the same compound, the TGI entry in series [9] is “Active”.
On to VERTEPORFIN [listing 2 of 2 here], for which the pIC50 is 4.60 in [10]; 5.69 in series [2] (a-375); 5.92 in series [3] (b16-f10); 4.60 in [4] (b16-f10); 4.44 in series [12]; 5.97 in series [13]. Further, the “Ratio IC50” value in series [1] (b16-f10) amounted to 20.77; in series [11], 23.39; in series [5] (a-375) it was 17.64.
